Structures are written as SMILES.

Common to all, as to format: functional
In assay [1] the test system is Mus musculus. Kind of assay: (§1) Mean life extension in mice bearing Trypanosoma rhodesiense, after ip administration at a dose of 0.2 mmol/kg. Further details: unit: days. Summed up:
(§2)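 Female CD-1 mice, 6-8 weeks old, 25-35 g, infected ip with about 10^6 freshly isolated trypanosomes in PBSG. At day 3 post-infection they got a single ip dose, dissolved in 50 µL DMSO or in 0.5 mL PBSG adjusted to pH 7.4. Activity is the days of survival beyond vehicle-only controls, as the mean of 4 mice to the nearest day. Parasitemia was monitored to exclude toxic deaths.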

In assay [2] the test system is Mus musculus. The experiment in a line: Mean life extension in mice bearing Trypanosoma rhodesiense, after ip administration at a dose of 0.5 mmol/kg.
For assay [3], the system named is Mus musculus. Kind of assay: Mean life extension was determined in mice bearing Trypanosoma brucei (M110) after administration of 0.2 mmol/kg per dose. In a few lines:
(§3)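 Female CD-1 mice, 6-8 weeks old, were infected ip with about 10^6 cells in PBSG. When parasitemia reached about 10^8 cells/mL they got a single 0.2 mmol/kg dose in DMSO. The result is days survived beyond DMSO-only controls, as the mean of 4 animals to the nearest day with SE. Survival of 30 days or more was counted as cure.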

Assay [4] has as its system Mus musculus. Kind of assay: Mean life extension was determined in mice bearing Trypanosoma evansi (SAK), after administration of 0.2 mmol/kg per dose. In a few lines:
as §3

The test system of assay [5] is Mus musculus. The experiment in a line: Mean life extension was determined in mice bearing Trypanosoma brucei rhodesiense (YTAT 1.1) after administration of 0.2 mmol/kg per dose. In a few lines: as §3
For assay [6], the system named is Mus musculus. Kind of assay: Mean life extension was determined in mice bearing Trypanosoma evansi (SN) after administration of 0.2 mmol/kg per dose. Summed up: as §3
Assay [7] concerns Mus musculus. The experiment in a line: Mean life extension was determined in mice bearing Trypanosoma brucei gambiense (TxTAT 1.0), after administration of 0.2 mmol/kg per dose. In a few lines:
as §3

Assay [8] concerns Mus musculus. The experiment in a line: Mean life extension was determined in mice bearing Trypanosoma equiperdum (1559), after administration of 0.2 mmol/kg per dose. Summed up:
as §3

The subject of assay [9] is Mus musculus. The experiment in a line: Mean life extension in mice bearing Trypanosoma rhodesiense, after ip administration at 0.5 mmol/kg dose. In a few lines:
as §2

Assay [10] has as its system Mus musculus. The experiment in a line: Mean life extension in mice bearing Trypanosoma rhodesiense, after ip administration at 0.4 mmol/kg dose.
The subject of assay [11] is Mus musculus. Kind of assay: Mean life extension in mice bearing Trypanosoma rhodesiense, after ip administration at 0.9 mmol/kg dose. Summed up: as §2
Assay [12] has as its system Mus musculus. Described as §1. Summed up:
as §2

As to `CCNNCC.Cl.Cl`, the Mean life extension with Mus musculus [1] is recorded as 0. Still for that read-out and setting: the result for `CNNC.Cl.Cl` reads 4. With `CNN.Cl.Cl`, the Mean life extension in the assay on Mus musculus [2] is reported as 1. Regarding `CN(NC(=O)c1ccccc1)C(=O)c1ccccc1`, the Mean life extension in the assay with Mus musculus [1] was 0. Same read-out and setting: the value for `O=S(=O)(NNS(=O)(=O)c1ccccc1)c1ccccc1` was 0. Regarding `CN(NS(C)(=O)=O)S(C)(=O)=O`, the Mean life extension in the assay on Mus musculus [3] is given as 11; in the assay on Mus musculus [4], over 30; in the assay on Mus musculus [5], 12; with Mus musculus [1] it was 12; in the assay on Mus musculus [6], 12; in the assay on Mus musculus [7] it was 13. This compound showed a Mean life extension in the assay on Mus musculus [8] of 12. In the assay with Mus musculus [1], `CN(NS(=O)(=O)c1ccccc1)S(=O)(=O)c1ccccc1` had a Mean life extension of 5. In the assay on Mus musculus [1], `COc1ccc(S(=O)(=O)NN(C)S(C)(=O)=O)cc1` gave a Mean life extension of 4. Consider `CN(C)/N=N/c1[nH]cnc1C(N)=O` [DACARBAZINE], for which the Mean life extension was over 30 in the assay with Mus musculus [9] and 6 in the assay with Mus musculus [1]. Consider `Cl.Cl.NN` [HYDRAZINE DIHYDROCHLORIDE], for which, in the assay with Mus musculus [2], the Mean life extension was found to be 0. As for `COS(C)(=O)=O` [METHANESULFONIC ACID METHYL ESTER], the Mean life extension with Mus musculus [1] was 1. For `CN(N=O)C(N)=O` [N-METHYL-N-NITROSUREA], the values for the Mean life extension with Mus musculus [1] and in the assay on Mus musculus [10] were 8 and over 30, respectively. For `CNNCc1ccc(C(=O)NC(C)C)cc1` [PROCARBAZINE], the Mean life extension with Mus musculus [1] was 5; in the assay on Mus musculus [11], over 30. The compound `CN(N=O)C(=O)N[C@@H](C=O)[C@@H](O)[C@H](O)[C@H](O)CO` [STREPTOZOCIN] registered a Mean life extension with Mus musculus [12] of 4.

Regarding `CCOS(=O)(=O)OCC` [SULFURIC ACID DIETHYL ESTER], in the assay with Mus musculus [1], the Mean life extension came out at 0. Same read-out and setting: the value for `COS(=O)(=O)OC` [SULFURIC ACID DIMETHYL ESTER] was 3.

The values are drawn from ChEMBL document CHEMBL1124829, “Methylating agents as trypanocides” (1990).
